Laboratory results: ChEMBL document CHEMBL3745617 (J Med Chem, 2015)
Active and inactive are the calls of the source. The rule behind the calls is not given here.

What was measured:
[1] = molecular target: Platelet-derived growth factor receptor beta (Homo sapiens) (UniProt P09619); assay: Inhibition of PDGFRB (unknown origin) assessed as remaining activity at 1 uM relative to control
[2] = molecular target: Tyrosine-protein kinase Lck (Homo sapiens) (UniProt P06239); assay: Inhibition of LCK (unknown origin) expressed in BaF3 cells assessed as inhibition of cell proliferation after 72 hrs by CelltiterGlo assay; type: cell-based
[3] = molecular target: Tyrosine-protein kinase HCK (Homo sapiens) (UniProt P08631); assay: Inhibition of HCK (unknown origin) expressed in BaF3 cells assessed as inhibition of cell proliferation after 72 hrs by CelltiterGlo assay; type: cell-based
[4] = molecular target: Receptor-type tyrosine-protein kinase FLT3 (Homo sapiens) (UniProt P36888); conditions: MOLM-13, 0.03 to 3 uM
[5] = molecular target: Tyrosine-protein kinase Blk (Homo sapiens) (UniProt P51451); assay: Inhibition of BLK (unknown origin) expressed in BaF3 cells assessed as inhibition of cell proliferation after 72 hrs by CelltiterGlo assay; type: cell-based
[6] = molecular target: Cytoplasmic tyrosine-protein kinase BMX (Homo sapiens) (UniProt P51813); assay: Inhibition of BMX (unknown origin) expressed in BaF3 cells assessed as inhibition of cell proliferation after 72 hrs by CelltiterGlo assay; type: cell-based
[7] = Mean residence time (0 to infinity) in Sprague-Dawley rat at 10 mg/kg, po; type: ADME, organism-based; conditions: in vivo
[8] = molecular target: Receptor-type tyrosine-protein kinase FLT3 (Homo sapiens) (UniProt P36888); conditions: MOLM-14, 0.03 to 3 uM
[9] = Antiproliferative activity against human NAMALWA cells after 72 hrs by CelltiterGlo assay; type: functional; conditions: NAMALVA
[10] = AUC (0 to infinity) in Sprague-Dawley rat at 1 mg/kg, iv; type: ADME, organism-based; set-up: dose 1 mg/kg, route intravenous, time infinity; conditions: in vivo
[11] = Antiproliferative activity against human MOLM13 cells after 72 hrs by CelltiterGlo assay; type: functional; conditions: MOLM-13, 72 h
[12] = molecular target: Receptor-type tyrosine-protein kinase FLT3 (Homo sapiens) (UniProt P36888); conditions: MV4-11, 0.03 to 3 uM
[13] = molecular target: Dual specificity mitogen-activated protein kinase kinase 5 (Homo sapiens) (UniProt Q13163); assay: Inhibition of MEK5 (unknown origin) assessed as remaining activity at 1 uM relative to control
Outline: (§1)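 KinomeScan competition binding panel of 468 kinases, with the compound tested at 1 µM. Each kinase's result is reported as percent activity remaining relative to a DMSO control.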

[14] = tested on: MV4-11; assay: Induction of apoptosis in human MV4-11 cells assessed as cleaved PARP level at 0.03 to 1 uM after 48 hrs by immunoblot analysis; type: functional, cell-based
[15] = molecular target: Tyrosine-protein kinase JAK2 (Homo sapiens) (UniProt O60674); assay: Inhibition of JAK2 (unknown origin) expressed in BaF3 cells assessed as inhibition of cell proliferation after 72 hrs by CelltiterGlo assay; type: cell-based
[16] = molecular target: Receptor-type tyrosine-protein kinase FLT3 (Homo sapiens) (UniProt P36888); conditions: MOLM-13, 0.03 to 3 uM; remark: listed apart in the source
[17] = Antiproliferative activity against human JVM2 cells after 72 hrs by CelltiterGlo assay; type: functional; conditions: JVM-2, 72 h
[18] = Tmax in Sprague-Dawley rat at 1 mg/kg, iv; type: ADME, organism-based; conditions: in vivo
[19] = tested on: MV4-11; assay: Antitumor activity against human MV4-11 cells xenografted in nu/nu mouse assessed as tumor weight at 12.5 mg/kg/day administered via oral gavage measured after 22 days of treatment (reference value: 2.5 g); type: functional
[20] = tested on: MV4-11; assay: Antitumor activity against human MV4-11 cells xenografted in nu/nu mouse assessed as tumor weight at 50 mg/kg/day administered via oral gavage measured after 22 days of treatment (reference value: 2.5 g); type: functional
[21] = Cmax in Sprague-Dawley rat at 1 mg/kg, iv; type: ADME, organism-based; set-up: dose 1 mg/kg, route intravenous; conditions: in vivo
[22] = molecular target: Tyrosine-protein kinase Srms (Homo sapiens) (UniProt Q9H3Y6); assay: Inhibition of SRMS (unknown origin) assessed as remaining activity at 1 uM relative to control; outline: as §1
[23] = tested on: Receptor-type tyrosine-protein kinase FLT3 (Homo sapiens), P36888 [D835V]; conditions: BaF3
[24] = tested on: Receptor-type tyrosine-protein kinase FLT3 (Homo sapiens), P36888 [D835H]; conditions: BaF3
[25] = molecular target: Receptor-type tyrosine-protein kinase FLT3 (Homo sapiens) (UniProt P36888); conditions: MOLM-13, 0.03 to 3 uM; remark: listed apart in the source
[26] = Antiproliferative activity against human SU-DHL-2 cells after 72 hrs by CelltiterGlo assay; type: functional; conditions: SU-DHL-2, 72 h
[27] = molecular target: Receptor-type tyrosine-protein kinase FLT3 (Homo sapiens) (UniProt P36888); conditions: MV4-11, 0.03 to 3 uM; remark: listed apart in the source
[28] = molecular target: Epidermal growth factor receptor (Homo sapiens) (UniProt P00533); assay: Inhibition of EGFR (unknown origin) expressed in BaF3 cells assessed as inhibition of cell proliferation after 72 hrs by CelltiterGlo assay; type: cell-based
[29] = Antiproliferative activity against human NB4 cells after 72 hrs by CelltiterGlo assay; type: functional; conditions: NB-4, 72 h
[30] = tested on: Receptor-type tyrosine-protein kinase FLT3 (Homo sapiens), P36888 [UNDEFINED MUTATION]; conditions: BaF3
[31] = tested on: MV4-11; assay: Antiproliferative activity against human MV4-11 cells after 72 hrs by CelltiterGlo assay; type: functional; conditions: MV4-11, 72 h
[32] = Half life in Sprague-Dawley rat at 1 mg/kg, iv; type: ADME, organism-based; conditions: in vivo
[33] = molecular target: Hepatocyte growth factor receptor (Homo sapiens) (UniProt P08581); assay: Inhibition of MET (unknown origin) expressed in BaF3 cells assessed as inhibition of cell proliferation after 72 hrs by CelltiterGlo assay; type: cell-based
[34] = tested on: MOLM-14; assay: Induction of apoptosis in human MOLM14 cells assessed as cleaved caspase-3 level at 0.03 to 1 uM after 24 hrs by immunoblot analysis; type: functional, cell-based
[35] = Apparent volume of distribution in Sprague-Dawley rat at 1 mg/kg, iv; type: ADME, organism-based; conditions: in vivo, read-out: Vd(app)
[36] = tested on: Receptor-type tyrosine-protein kinase FLT3 (Homo sapiens), P36888 [UNDEFINED MUTATION]; assay: Inhibition of FLT3 ITD mutant (unknown origin) expressed in BaF3 cells assessed as inhibition of cell proliferation after 72 hrs by CelltiterGlo assay; type: cell-based
[37] = molecular target: Receptor-type tyrosine-protein kinase FLT3 (Homo sapiens) (UniProt P36888); conditions: MV4-11, 0.03 to 3 uM; remark: listed apart in the source
[38] = molecular target: Receptor-type tyrosine-protein kinase FLT3 (Homo sapiens) (UniProt P36888); conditions: MOLM-14, 0.03 to 3 uM; remark: listed apart in the source
[39] = Mean residence time (0 to infinity) in Sprague-Dawley rat at 1 mg/kg, iv; type: ADME, organism-based; conditions: in vivo
[40] = Clearance in Sprague-Dawley rat at 1 mg/kg, iv; type: ADME, organism-based; conditions: in vivo

Sequence of Tyrosine-protein kinase HCK (Homo sapiens) (P08631 2-526 limits assumed): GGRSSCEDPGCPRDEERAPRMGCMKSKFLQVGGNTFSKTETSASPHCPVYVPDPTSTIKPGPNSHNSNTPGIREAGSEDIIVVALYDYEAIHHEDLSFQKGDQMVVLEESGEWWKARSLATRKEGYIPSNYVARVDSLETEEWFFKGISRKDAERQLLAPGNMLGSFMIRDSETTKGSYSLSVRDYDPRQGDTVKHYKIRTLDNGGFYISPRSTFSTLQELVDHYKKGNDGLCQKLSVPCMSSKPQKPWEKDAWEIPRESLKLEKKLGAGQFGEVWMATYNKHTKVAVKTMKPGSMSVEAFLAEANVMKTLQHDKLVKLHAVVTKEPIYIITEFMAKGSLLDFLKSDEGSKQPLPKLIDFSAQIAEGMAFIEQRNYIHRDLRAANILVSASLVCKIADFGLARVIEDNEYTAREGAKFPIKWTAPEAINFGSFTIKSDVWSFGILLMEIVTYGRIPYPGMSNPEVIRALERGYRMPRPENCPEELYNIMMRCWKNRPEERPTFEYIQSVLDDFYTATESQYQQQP
Sequence of Cytoplasmic tyrosine-protein kinase BMX (Homo sapiens) (P51813 whole entry): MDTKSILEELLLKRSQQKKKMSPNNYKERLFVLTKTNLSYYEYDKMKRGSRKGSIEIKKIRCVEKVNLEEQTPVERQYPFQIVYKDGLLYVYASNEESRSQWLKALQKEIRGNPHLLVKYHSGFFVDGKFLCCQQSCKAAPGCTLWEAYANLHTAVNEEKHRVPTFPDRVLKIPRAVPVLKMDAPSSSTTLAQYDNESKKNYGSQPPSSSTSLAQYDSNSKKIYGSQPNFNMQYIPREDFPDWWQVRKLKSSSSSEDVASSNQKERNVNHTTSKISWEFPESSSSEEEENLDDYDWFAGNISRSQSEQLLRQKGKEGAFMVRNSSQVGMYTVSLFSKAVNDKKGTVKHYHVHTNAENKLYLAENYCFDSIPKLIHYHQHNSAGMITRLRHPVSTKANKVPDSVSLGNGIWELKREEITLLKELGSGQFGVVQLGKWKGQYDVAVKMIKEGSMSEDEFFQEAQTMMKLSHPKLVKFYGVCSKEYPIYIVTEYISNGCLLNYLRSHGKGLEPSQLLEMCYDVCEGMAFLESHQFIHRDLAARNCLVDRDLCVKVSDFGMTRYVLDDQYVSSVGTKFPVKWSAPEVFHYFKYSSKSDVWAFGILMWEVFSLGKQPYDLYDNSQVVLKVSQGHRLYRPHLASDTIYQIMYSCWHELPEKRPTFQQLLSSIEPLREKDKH
Sequence of Dual specificity mitogen-activated protein kinase kinase 5 (Homo sapiens) (Q13163 whole entry): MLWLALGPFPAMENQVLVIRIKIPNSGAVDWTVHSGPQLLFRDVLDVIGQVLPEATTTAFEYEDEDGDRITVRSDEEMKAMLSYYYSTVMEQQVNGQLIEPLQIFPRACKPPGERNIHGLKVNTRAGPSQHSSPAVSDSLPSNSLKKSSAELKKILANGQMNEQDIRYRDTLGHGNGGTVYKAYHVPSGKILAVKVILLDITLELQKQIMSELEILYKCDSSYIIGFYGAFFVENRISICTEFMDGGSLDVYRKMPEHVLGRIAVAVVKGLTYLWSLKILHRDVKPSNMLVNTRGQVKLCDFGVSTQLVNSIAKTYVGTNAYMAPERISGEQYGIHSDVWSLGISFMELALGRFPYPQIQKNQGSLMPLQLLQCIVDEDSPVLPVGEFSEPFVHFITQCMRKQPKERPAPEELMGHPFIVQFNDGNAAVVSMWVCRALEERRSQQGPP
Sequence of Tyrosine-protein kinase JAK2 (Homo sapiens) (O60674 whole entry): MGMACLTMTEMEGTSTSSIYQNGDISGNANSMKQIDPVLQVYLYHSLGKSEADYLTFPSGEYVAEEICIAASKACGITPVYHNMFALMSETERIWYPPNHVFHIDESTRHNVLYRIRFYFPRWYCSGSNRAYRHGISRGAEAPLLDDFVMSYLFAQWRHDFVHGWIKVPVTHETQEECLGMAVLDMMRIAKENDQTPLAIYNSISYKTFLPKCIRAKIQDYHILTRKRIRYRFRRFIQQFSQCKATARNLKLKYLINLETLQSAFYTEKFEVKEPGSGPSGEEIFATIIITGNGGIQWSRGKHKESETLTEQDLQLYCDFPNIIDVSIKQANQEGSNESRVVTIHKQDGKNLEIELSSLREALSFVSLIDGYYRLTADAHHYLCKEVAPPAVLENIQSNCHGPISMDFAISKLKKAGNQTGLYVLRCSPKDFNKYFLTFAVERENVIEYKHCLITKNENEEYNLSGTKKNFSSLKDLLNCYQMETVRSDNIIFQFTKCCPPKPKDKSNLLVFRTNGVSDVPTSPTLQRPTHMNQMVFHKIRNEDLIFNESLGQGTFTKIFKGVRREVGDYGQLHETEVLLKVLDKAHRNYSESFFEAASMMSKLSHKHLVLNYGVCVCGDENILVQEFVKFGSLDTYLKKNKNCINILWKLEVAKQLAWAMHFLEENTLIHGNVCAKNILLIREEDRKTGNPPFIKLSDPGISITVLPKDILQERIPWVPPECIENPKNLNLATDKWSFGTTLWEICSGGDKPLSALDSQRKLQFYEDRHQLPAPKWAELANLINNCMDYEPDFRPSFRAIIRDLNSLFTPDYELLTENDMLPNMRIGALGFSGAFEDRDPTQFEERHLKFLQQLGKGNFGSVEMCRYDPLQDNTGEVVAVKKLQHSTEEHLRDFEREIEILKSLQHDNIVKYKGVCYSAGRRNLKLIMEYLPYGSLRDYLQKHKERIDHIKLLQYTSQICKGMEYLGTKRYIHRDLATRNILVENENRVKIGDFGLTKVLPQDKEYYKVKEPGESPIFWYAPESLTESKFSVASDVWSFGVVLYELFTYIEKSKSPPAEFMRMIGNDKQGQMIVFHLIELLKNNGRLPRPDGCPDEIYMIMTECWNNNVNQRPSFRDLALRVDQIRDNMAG
Sequence of Tyrosine-protein kinase Lck (Homo sapiens) (P06239 2-509 limits assumed): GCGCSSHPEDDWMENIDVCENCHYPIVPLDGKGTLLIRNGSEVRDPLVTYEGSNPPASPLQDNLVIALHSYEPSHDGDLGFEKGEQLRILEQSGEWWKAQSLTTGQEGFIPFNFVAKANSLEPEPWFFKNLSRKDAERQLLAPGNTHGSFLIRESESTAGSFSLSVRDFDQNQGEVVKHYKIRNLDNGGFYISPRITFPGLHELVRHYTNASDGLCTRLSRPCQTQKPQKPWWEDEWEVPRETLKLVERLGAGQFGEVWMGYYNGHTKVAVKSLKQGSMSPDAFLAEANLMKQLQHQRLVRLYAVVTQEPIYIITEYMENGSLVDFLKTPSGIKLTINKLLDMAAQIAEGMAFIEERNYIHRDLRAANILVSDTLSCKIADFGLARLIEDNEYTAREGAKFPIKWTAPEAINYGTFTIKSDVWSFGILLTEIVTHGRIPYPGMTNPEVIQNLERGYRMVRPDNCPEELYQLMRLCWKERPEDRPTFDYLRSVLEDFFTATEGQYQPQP
Sequence of Tyrosine-protein kinase Blk (Homo sapiens) (P51451 2-505 limits assumed): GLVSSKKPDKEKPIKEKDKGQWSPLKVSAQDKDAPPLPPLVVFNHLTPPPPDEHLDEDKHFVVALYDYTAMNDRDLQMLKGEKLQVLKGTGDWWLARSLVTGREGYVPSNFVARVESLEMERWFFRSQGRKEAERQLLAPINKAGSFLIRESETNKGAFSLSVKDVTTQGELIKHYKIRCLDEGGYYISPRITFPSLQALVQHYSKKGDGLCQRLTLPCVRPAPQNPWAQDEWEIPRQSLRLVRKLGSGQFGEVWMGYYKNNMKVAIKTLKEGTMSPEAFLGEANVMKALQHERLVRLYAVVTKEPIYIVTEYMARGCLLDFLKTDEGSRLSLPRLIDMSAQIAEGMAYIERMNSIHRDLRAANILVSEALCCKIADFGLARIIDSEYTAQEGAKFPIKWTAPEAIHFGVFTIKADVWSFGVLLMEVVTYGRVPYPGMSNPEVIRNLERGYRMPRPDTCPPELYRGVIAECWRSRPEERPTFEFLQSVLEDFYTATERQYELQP
Sequence of Platelet-derived growth factor receptor beta (Homo sapiens) (P09619 whole entry): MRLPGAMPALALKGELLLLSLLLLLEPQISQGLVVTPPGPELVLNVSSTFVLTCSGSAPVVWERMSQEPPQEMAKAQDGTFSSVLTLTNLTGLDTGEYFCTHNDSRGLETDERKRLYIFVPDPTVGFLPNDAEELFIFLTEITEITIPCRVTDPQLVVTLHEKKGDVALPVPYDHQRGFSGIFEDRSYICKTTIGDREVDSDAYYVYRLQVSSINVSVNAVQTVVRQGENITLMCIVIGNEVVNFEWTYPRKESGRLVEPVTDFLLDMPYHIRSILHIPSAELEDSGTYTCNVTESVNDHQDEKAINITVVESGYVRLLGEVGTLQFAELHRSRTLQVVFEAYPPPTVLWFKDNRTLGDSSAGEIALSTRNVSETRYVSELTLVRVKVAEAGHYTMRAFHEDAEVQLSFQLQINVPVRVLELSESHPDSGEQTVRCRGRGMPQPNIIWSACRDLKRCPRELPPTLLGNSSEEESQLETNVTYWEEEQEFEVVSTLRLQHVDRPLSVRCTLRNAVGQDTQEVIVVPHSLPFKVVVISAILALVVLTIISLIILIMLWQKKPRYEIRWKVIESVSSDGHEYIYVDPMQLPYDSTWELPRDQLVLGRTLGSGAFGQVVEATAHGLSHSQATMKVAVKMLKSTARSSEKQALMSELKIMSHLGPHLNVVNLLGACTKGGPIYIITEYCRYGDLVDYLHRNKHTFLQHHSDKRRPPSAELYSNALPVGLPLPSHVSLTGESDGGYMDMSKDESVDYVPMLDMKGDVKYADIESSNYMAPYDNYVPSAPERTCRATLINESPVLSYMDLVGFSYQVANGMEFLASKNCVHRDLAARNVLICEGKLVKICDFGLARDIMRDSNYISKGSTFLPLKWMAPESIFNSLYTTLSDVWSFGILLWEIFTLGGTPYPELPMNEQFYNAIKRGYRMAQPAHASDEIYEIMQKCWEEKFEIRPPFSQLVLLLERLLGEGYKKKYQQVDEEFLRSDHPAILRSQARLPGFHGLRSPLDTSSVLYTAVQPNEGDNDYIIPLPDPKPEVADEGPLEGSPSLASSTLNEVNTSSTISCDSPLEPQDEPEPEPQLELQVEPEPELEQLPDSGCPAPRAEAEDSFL

Activity [1]: 0.35%
GI50 [2]: 310 nM
GI50 [3]: 880 nM
inhibition [4]: Active
GI50 [5]: 940 nM
GI50 [6]: 280 nM
MRT inf [7]: 2.75 h
inhibition [8]: Active
AUC(0-inf) [10]: 619 ng·h/mL
inhibition [12]: Active
Activity [13]: 0.45%
GI50 [15]: 300 nM
inhibition [16]: Active
Tmax [18]: 1.2 min
Cmax [21]: 1500 ng/mL
Activity [22]: 0%
GI50 [23]: 3 nM
GI50 [24]: 4 nM
inhibition [25]: Active
inhibition [27]: Active
GI50 [28]: 1800 nM
GI50 [30]: 220 nM
GI50 [31]: 22 nM
half-life [32]: 1.38 h
GI50 [33]: 2200 nM
Vd [35]: 3.23 L/kg
GI50 [36]: 11 nM
inhibition [37]: Active
inhibition [38]: Active
MRT inf [39]: 1.15 h
clearance [40]: 26.9 mL/min/kg
Structure (SMILES): CN(C)CC(=O)N1CCC[C@@H](n2nc(-c3ccc(Oc4ccccc4)cc3)c3c(N)ncnc32)C1
GI50 [9]: 6400 nM
GI50 [11]: 21 nM
Activity [14]: Active
GI50 [17]: 2600 nM
Activity [19]: 1.54 g
Activity [20]: 0.3 g
GI50 [26]: 5500 nM
GI50 [29]: 3800 nM
Activity [34]: Active
